According to ChEMBL document CHEMBL1138049, “Evaluation of small-molecule modulators of the luteinizing hormone/choriogonadotropin and thyroid stimulating hormone receptors: structure-activity relationships and selective binding patterns” (J Med Chem, 2006):

Columns and labels:
[1] = molecular target: Thyrotropin receptor (Homo sapiens) (UniProt P16473); assay: Agonist activity at TSHR expressed in HEK293 EM cells measured by intracellular cAMP accumulation relative to TSH; format: functional, cell-based
In short: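 Human TSHR stably expressed in HEK 293 EM cells, cultured 48 h, then incubated 1 h in serum-free DMEM with 1 mM IBMX and compound (0-100 µM) at 5% CO₂. Lysates assayed for cAMP by enzyme immunoassay. […] Maximal response expressed as % of bovine TSH response, reference 100 mU/mL. Two independent experiments in duplicate.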

[2] = molecular target: Lutropin-choriogonadotropic hormone receptor (Homo sapiens) (UniProt P22888); assay: Agonist activity at LHCGR expressed in HEK293 EM cells measured by intracellular cAMP accumulation relative to LH; format: functional, cell-based
In short: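 Human LHCGR stably expressed in HEK 293 EM cells, cultured 48 h, then incubated 1 h in serum-free DMEM with 1 mM IBMX and compound (0-100 µM) at 5% CO₂. Cells were lysed and cAMP measured by enzyme immunoassay. […] Efficacy is % of maximal response to human LH (1000 ng/ml). Two independent experiments, each in duplicate.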

Sequence of Thyrotropin receptor (Homo sapiens) (P16473 whole entry): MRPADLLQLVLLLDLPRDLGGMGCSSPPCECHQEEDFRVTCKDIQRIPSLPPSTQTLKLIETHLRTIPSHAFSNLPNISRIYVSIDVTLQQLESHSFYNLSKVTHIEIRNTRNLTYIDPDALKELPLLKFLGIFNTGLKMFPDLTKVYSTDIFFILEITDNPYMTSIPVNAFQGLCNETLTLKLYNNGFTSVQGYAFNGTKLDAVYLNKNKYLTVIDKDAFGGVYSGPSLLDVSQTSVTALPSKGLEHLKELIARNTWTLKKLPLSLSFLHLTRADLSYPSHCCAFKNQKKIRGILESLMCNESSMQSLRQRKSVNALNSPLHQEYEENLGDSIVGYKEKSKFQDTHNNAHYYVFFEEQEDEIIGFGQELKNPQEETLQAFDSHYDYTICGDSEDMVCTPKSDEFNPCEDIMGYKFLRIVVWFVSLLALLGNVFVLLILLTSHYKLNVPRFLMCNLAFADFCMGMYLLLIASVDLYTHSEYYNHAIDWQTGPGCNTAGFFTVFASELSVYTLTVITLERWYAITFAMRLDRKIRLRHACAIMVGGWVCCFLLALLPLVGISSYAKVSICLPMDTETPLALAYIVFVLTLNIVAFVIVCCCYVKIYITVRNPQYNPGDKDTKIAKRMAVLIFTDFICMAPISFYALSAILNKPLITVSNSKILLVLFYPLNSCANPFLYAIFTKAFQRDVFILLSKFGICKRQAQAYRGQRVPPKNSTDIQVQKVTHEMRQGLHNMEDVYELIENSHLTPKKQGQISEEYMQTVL
Sequence of Lutropin-choriogonadotropic hormone receptor (Homo sapiens) (P22888 whole entry): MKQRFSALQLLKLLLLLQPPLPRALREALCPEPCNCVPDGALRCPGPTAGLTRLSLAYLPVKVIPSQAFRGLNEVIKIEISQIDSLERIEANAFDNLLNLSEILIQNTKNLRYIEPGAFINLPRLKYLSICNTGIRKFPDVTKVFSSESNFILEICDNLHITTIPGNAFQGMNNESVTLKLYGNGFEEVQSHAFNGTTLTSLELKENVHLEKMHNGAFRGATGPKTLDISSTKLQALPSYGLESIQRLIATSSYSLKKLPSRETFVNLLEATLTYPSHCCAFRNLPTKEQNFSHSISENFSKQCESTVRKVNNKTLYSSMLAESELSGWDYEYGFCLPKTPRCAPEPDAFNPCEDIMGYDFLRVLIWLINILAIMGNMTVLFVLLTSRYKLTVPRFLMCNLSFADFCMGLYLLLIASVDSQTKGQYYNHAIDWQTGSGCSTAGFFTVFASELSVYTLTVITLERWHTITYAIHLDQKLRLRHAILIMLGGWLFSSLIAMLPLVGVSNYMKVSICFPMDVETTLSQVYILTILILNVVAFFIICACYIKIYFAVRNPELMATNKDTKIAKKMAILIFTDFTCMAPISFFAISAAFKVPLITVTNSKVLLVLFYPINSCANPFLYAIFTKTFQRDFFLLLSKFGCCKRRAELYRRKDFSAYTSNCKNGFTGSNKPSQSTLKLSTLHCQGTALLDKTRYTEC

SMILES	Efficacy [1] [%]	Efficacy [2] [%]
COc1cccc(-c2nc(SC)nc3sc(C(=O)NC(C)(C)C)c(N)c23)c1	23.4	45.8
COc1cccc(-c2nc(SC)nc3sc(C(=O)NC(C)(C)C)c(N)c23)c1OC	3	50.1
COc1cccc(-c2nc(SC)nc3sc(C(=O)N(C)C)c(N)c23)c1	4	11
CCNC(=O)c1sc2nc(SC)nc(-c3cccc(OC)c3)c2c1N	2.3	26.9
COc1cccc(-c2nc(SC)nc3sc(C(=O)NCCc4ccccc4)c(N)c23)c1	4.3	25.6
COc1cccc(-c2nc(SC)nc3sc(C(=O)NNC(=O)OC(C)(C)C)c(N)c23)c1	1.9	2.4
CCOC(=O)c1sc2nc(SC)nc(-c3cccc(OC)c3)c2c1N	1.5	4.2
COc1cccc(-c2nc(SC)nc3sc(C(=O)NN)c(N)c23)c1	6.1	8.5

Other lines, results leading:

Efficacy [1] [%]	Efficacy [2] [%]	SMILES
	46.3	COc1cccc(-c2nc(SC)nc3sc(C(=O)NC(C)(C)C)c(N)c23)c1F
11.2	63.9	CSc1nc(-c2cccc(O)c2)c2c(N)c(C(=O)NC(C)(C)C)sc2n1
3	7.8	COc1cccc(-c2nc(SC)nc3sc(C(=O)NCc4ccccc4)c(N)c23)c1
3.6	47.8	COc1cccc(-c2nc(SC)nc3sc(C(=O)N(C)C(C)(C)C)c(N)c23)c1
6.4	6	COc1cccc(-c2nc(SC)nc3sc(C(=O)NNC(C)(C)C)c(N)c23)c1
3.6	20.3	COc1cccc(-c2nc(SC)nc3sc(C(=O)NCC#N)c(N)c23)c1
8.1		CSc1nc(-c2cccc(F)c2)c2c(N)c(C(=O)NC(C)(C)C)sc2n1
2.9	20.5	COc1cccc(-c2nc(SC)nc3sc(C(=O)NCCO)c(N)c23)c1
	23.8	COc1cccc(-c2nc(SC)nc3sc(C(=O)OC(C)(C)C)c(N)c23)c1
